Reference: ChEMBL document CHEMBL4425110, “ICI 56,780 Optimization: Structure-Activity Relationship Studies of 7-(2-Phenoxyethoxy)-4(1H)-quinolones with Antimalarial Activity” (J Med Chem, 2016)

Tests used:
Plasmodium falciparum [1] = assay: Antimalarial activity against Plasmodium falciparum W2; assay type: functional, organism-based
Plasmodium falciparum [2] = assay: Antimalarial activity against Plasmodium falciparum TM90-C2B; assay type: functional, organism-based
Plasmodium berghei = assay: Antimalarial activity against Plasmodium berghei; assay type: functional, organism-based
Method in brief: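 In vitro liver-stage (exoerythrocytic) assay against P. berghei; the value is the EC50 (nM).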

J774 = assay: Cytotoxicity against mouse J774 cells; assay type: cell-based
Plasmodium falciparum [3] = assay: Resistance index, ratio of EC50 for Plasmodium falciparum TM90-C2B to EC50 for Plasmodium falciparum W2; assay type: functional
[4] = Liver blood index, ratio of EC50 for Plasmodium falciparum W2 to EC50 for Plasmodium berghei; assay type: functional
Method in brief: (§1)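 Liver-stage EC50 measured in vitro against P. berghei. Liver blood index is the blood-stage EC50 divided by the P. berghei EC50, using either W2 or TM90-C2B as the blood-stage strain.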

[5] = Liver blood index, ratio of EC50 for Plasmodium falciparum TM90-C2B to EC50 for Plasmodium berghei; assay type: functional; method in brief: as §1

For `COC(=O)c1c[nH]c2ccc(OC)cc2c1=O`, the EC50 (Plasmodium falciparum [1]) was 482 nM, the EC50 (Plasmodium falciparum [2]) was > 10700 nM and the EC50 (Plasmodium berghei) was 79.6 nM. The EC50 (J774) was 6180 nM, the “Ratio EC50” value (Plasmodium falciparum [3]) was >22.2 and the Ratio EC50 [4] was 6.05.
`CCCCc1cc2c(=O)c(C#N)c[nH]c2cc1OCCOc1ccccc1` showed an EC50 (Plasmodium falciparum [1]) of 97.2 nM, an EC50 (Plasmodium falciparum [2]) of 3170 nM and an EC50 (Plasmodium berghei) of 6.09 nM. For the same compound, the EC50 (J774) was > 20000 nM, the “Ratio EC50” value (Plasmodium falciparum [3]) was 32.6 and the Ratio EC50 [4] was 15.7. For the same compound, the Ratio EC50 [5] was 521.
In the case of `CCCCCc1cc2c(=O)c(C(=O)OC)c[nH]c2cc1OCCOc1ccccc1`, the EC50 (Plasmodium falciparum [1]) is reported as 0.183 nM, the EC50 (Plasmodium falciparum [2]) is reported as 68.7 nM and the EC50 (Plasmodium berghei) is reported as < 0.56 nM. For the same compound, the EC50 (J774) was > 20000 nM and the “Ratio EC50” value (Plasmodium falciparum [3]) was 375.
For `CCCCc1ccc2[nH]ccc(=O)c2c1`, the EC50 (Plasmodium falciparum [1]) was 352 nM, the EC50 (Plasmodium falciparum [2]) was > 12400 nM and the EC50 (Plasmodium berghei) was 395 nM. For the same compound, the EC50 (J774) was > 20000 nM, the “Ratio EC50” value (Plasmodium falciparum [3]) was >35.2 and the Ratio EC50 [4] was 0.89.
For `COC(=O)c1c[nH]c2cc(F)ccc2c1=O`, the EC50 (Plasmodium falciparum [1]) was 26.2 nM, the EC50 (Plasmodium falciparum [2]) was 395 nM and the EC50 (Plasmodium berghei) was > 100 nM. For the same compound, the EC50 (J774) was > 20000 nM and the “Ratio EC50” value (Plasmodium falciparum [3]) was 15.1.
In the case of `CCCCc1cc2c(=O)c(C(C)=O)c[nH]c2cc1OCCOc1ccccc1`, the EC50 (Plasmodium falciparum [1]) is reported as 9.67 nM, the EC50 (Plasmodium falciparum [2]) is reported as 378 nM and the “Ratio EC50” value (Plasmodium falciparum [3]) is reported as 39.1.
With `O=c1cc[nH]c2cc(OCCOc3ccccc3)ccc12` the EC50 (Plasmodium falciparum [1]) was 5960 nM, the EC50 (Plasmodium falciparum [2]) was 7680 nM and the EC50 (Plasmodium berghei) was > 354 nM. The EC50 (J774) was > 20000 nM and the “Ratio EC50” value (Plasmodium falciparum [3]) was 1.29.
For `CCCCc1cc2c(=O)c(C(=O)NC)c[nH]c2cc1OCCOc1ccccc1`, the EC50 (Plasmodium falciparum [1]) was 13.3 nM, the EC50 (Plasmodium falciparum [2]) was 3980 nM and the EC50 (Plasmodium berghei) was 2.87 nM. For the same compound, the EC50 (J774) was > 20000 nM, the “Ratio EC50” value (Plasmodium falciparum [3]) was 299 and the Ratio EC50 [4] was 4.63. The Ratio EC50 [5] was 1390.
In the case of `COC(=O)c1c[nH]c2ccc(Cl)cc2c1=O`, the EC50 (Plasmodium falciparum [1]) is reported as 614 nM, the EC50 (Plasmodium falciparum [2]) is reported as 82200 nM and the EC50 (Plasmodium berghei) is reported as 46.6 nM. For the same compound, the EC50 (J774) was > 20000 nM, the “Ratio EC50” value (Plasmodium falciparum [3]) was 134 and the Ratio EC50 [4] was 13.2. For the same compound, the Ratio EC50 [5] was 1760.
For `CCCCc1cc2c(=O)c(C(=O)NCC)c[nH]c2cc1OCCOc1ccccc1`, the EC50 (Plasmodium falciparum [1]) was 206 nM, the EC50 (Plasmodium falciparum [2]) was > 6120 nM and the EC50 (J774) was > 20000 nM. The “Ratio EC50” value (Plasmodium falciparum [3]) was >29.7.
`CCCCc1ccc2[nH]cc(C(=O)OC)c(=O)c2c1` showed an EC50 (Plasmodium falciparum [1]) of 1.58 nM, an EC50 (Plasmodium falciparum [2]) of 222 nM and an EC50 (Plasmodium berghei) of 0.819 nM. The EC50 (J774) was > 20000 nM, the “Ratio EC50” value (Plasmodium falciparum [3]) was 141 and the Ratio EC50 [4] was 1.93. It also gave a Ratio EC50 [5] of 271.
In the case of `CCCCc1cc2c(=O)c(C(=O)NC(C)C)c[nH]c2cc1OCCOc1ccccc1`, the EC50 (Plasmodium falciparum [1]) is reported as 3340 nM, the EC50 (Plasmodium falciparum [2]) is reported as 5140 nM and the EC50 (J774) is reported as > 20000 nM. The “Ratio EC50” value (Plasmodium falciparum [3]) was 1.54.
With `COC(=O)c1c[nH]c2cc(OCc3ccccc3)ccc2c1=O` the EC50 (Plasmodium falciparum [1]) was 1830 nM, the EC50 (Plasmodium falciparum [2]) was 8080 nM and the EC50 (J774) was 18900 nM. The “Ratio EC50” value (Plasmodium falciparum [3]) was 4.42.
For `CCc1ccc2[nH]cc(C(=O)OC)c(=O)c2c1`, the EC50 (Plasmodium falciparum [1]) was 145 nM, the EC50 (Plasmodium falciparum [2]) was > 10800 nM and the EC50 (J774) was > 20000 nM. For the same compound, the “Ratio EC50” value (Plasmodium falciparum [3]) was >74.5.
For `CCCc1cc2c(=O)c(C(=O)OC)c[nH]c2cc1OCCOc1ccccc1`, the EC50 (Plasmodium falciparum [1]) was 0.157 nM, the EC50 (Plasmodium falciparum [2]) was 42.4 nM and the EC50 (Plasmodium berghei) was < 0.06 nM. The EC50 (J774) was > 20000 nM and the “Ratio EC50” value (Plasmodium falciparum [3]) was 270.
For `COC(=O)c1c[nH]c2cc(-c3ccccc3)ccc2c1=O`, the EC50 (Plasmodium falciparum [1]) was 2560 nM, the EC50 (Plasmodium falciparum [2]) was 11300 nM and the EC50 (J774) was > 20000 nM. For the same compound, the “Ratio EC50” value (Plasmodium falciparum [3]) was 4.41.
For `COC(=O)c1c[nH]c2ccc(C(C)C)cc2c1=O`, the EC50 (Plasmodium falciparum [1]) was 354 nM, the EC50 (Plasmodium falciparum [2]) was > 10200 nM and the EC50 (J774) was > 20000 nM. For the same compound, the “Ratio EC50” value (Plasmodium falciparum [3]) was >28.8.
With `COC(=O)c1c[nH]c2ccc(Oc3ccc(F)cc3)cc2c1=O` the EC50 (Plasmodium falciparum [1]) was 117 nM, the EC50 (Plasmodium falciparum [2]) was 5710 nM and the EC50 (J774) was > 20000 nM. The “Ratio EC50” value (Plasmodium falciparum [3]) was 48.8.
For `COC(=O)c1c[nH]c2ccc(Oc3ccccc3)cc2c1=O`, the EC50 (Plasmodium falciparum [1]) was 381 nM, the EC50 (Plasmodium falciparum [2]) was 7060 nM and the EC50 (J774) was > 20000 nM. The “Ratio EC50” value (Plasmodium falciparum [3]) was 18.5.
For `COC(=O)c1c[nH]c2cc(Cl)ccc2c1=O`, the EC50 (Plasmodium falciparum [1]) was 2360 nM, the EC50 (Plasmodium falciparum [2]) was 5800 nM and the EC50 (J774) was > 20000 nM. The “Ratio EC50” value (Plasmodium falciparum [3]) was 2.46.
With `COC(=O)c1c[nH]c2ccc(-c3ccccc3)cc2c1=O` the EC50 (Plasmodium falciparum [1]) was 2090 nM, the EC50 (Plasmodium falciparum [2]) was 7180 nM and the EC50 (Plasmodium berghei) was > 179 nM. For the same compound, the EC50 (J774) was > 20000 nM and the “Ratio EC50” value (Plasmodium falciparum [3]) was 3.44.
For `CCOc1ccc2[nH]cc(C(=O)OC)c(=O)c2c1`, the EC50 (Plasmodium falciparum [1]) was 292 nM, the EC50 (Plasmodium falciparum [2]) was > 10100 nM and the EC50 (J774) was > 20000 nM. The “Ratio EC50” value (Plasmodium falciparum [3]) was >34.6.
